Results reported in ChEMBL document CHEMBL5058577, “EUbOPEN Chemogenomics Library 2 (Multiplex)” (2022).

Test system: HEK-293T
Experiment: Multiplex assay against HEK293T
Assay type: toxicity, cell-based
Details: human
Summary of the method: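 Phenotypes for tubulin, mitochondrial mass and membrane permeability are expressed as per cents of healthy-nucleus cells. Cells were stained live at seeding with Hoechst33342, BioTracker Green Microtubule Cytoskeleton Dye, MitoTracker Red and Annexin V Alexa Fluor 680, then imaged after compound addition on a CQ1 microscope at 37°C and 5% CO2. Machine-learning gating in CellPathfinder separated Hoechst high-intensity objects from normal cells, divided normal cells by nuclear state (healthy, pyknosed, fragmented) and divided pyknosed cells into mitotic or apoptotic.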

[1] = 12 h, 1 µM, compound concentration 1 uM, replicate 1
[2] = 12 h, 1 µM, compound concentration 1 uM, replicate 2
[3] = 12 h, 10 µM, compound concentration 10 uM, replicate 1
[4] = 12 h, 10 µM, compound concentration 10 uM, replicate 2
[5] = 24 h, 1 µM, compound concentration 1 uM, replicate 1
[6] = 24 h, 1 µM, compound concentration 1 uM, replicate 2
[7] = 24 h, 10 µM, compound concentration 10 uM, replicate 1
[8] = 24 h, 10 µM, compound concentration 10 uM, replicate 2
[9] = 48 h, 1 µM, compound concentration 1 uM, replicate 1
[10] = 48 h, 1 µM, compound concentration 1 uM, replicate 2
[11] = 48 h, 10 µM, compound concentration 10 uM, replicate 1
[12] = 48 h, 10 µM, compound concentration 10 uM, replicate 2

For O=c1nc2[nH]c3ccccc3nc-2c(=O)[nH]1 [ALLOXAZINE], the “Population Apoptotic (%)” value [1] was 27%, the “Population Fragmented Nuclei (%)” value [1] was 8% and the “Population Healthy Nuclei (%)” value [1] was 77%. The “Population Hoechst High Intensity Objects (%)” value [1] was 8%, the “Population Membrane Permeable-Phenotype (%)” value [1] was 0% and the “Population Mitochondria Different-Phenotype (%)” value [1] was 44%. For the same compound, the “Population Mitotic Cells (%)” value [1] was 72%, the “Population Normal (%)” value [1] was 91% and the “Population Pyknosed Nuclei (%)” value [1] was 13%. For the same compound, the “Population Tubulin-Different-Phenotype (%)” value [1] was 33%, the “Total Cell Count” value [1] was 377 and the “Population Apoptotic (%)” value [2] was 44%. The “Population Fragmented Nuclei (%)” value [2] was 4%, the “Population Healthy Nuclei (%)” value [2] was 79% and the “Population Hoechst High Intensity Objects (%)” value [2] was 7%. The “Population Mitochondria Different-Phenotype (%)” value [2] was 66%, the “Population Mitotic Cells (%)” value [2] was 55% and the “Population Normal (%)” value [2] was 92%. The “Population Pyknosed Nuclei (%)” value [2] was 15%, the “Population Tubulin-Different-Phenotype (%)” value [2] was 25% and the “Total Cell Count” value [2] was 345. The “Population Apoptotic (%)” value [3] was 40%, the “Population Fragmented Nuclei (%)” value [3] was 10% and the “Population Healthy Nuclei (%)” value [3] was 71%. The “Population Hoechst High Intensity Objects (%)” value [3] was 5%, the “Population Membrane Permeable-Phenotype (%)” value [3] was 0% and the “Population Mitochondria Different-Phenotype (%)” value [3] was 53%. For the same compound, the “Population Mitotic Cells (%)” value [3] was 59%, the “Population Normal (%)” value [3] was 94% and the “Population Pyknosed Nuclei (%)” value [3] was 18%. The “Population Tubulin-Different-Phenotype (%)” value [3] was 31%, the “Total Cell Count” value [3] was 362 and the “Population Apoptotic (%)” value [4] was 60%. For the same compound, the “Population Fragmented Nuclei (%)” value [4] was 8%, the “Population Healthy Nuclei (%)” value [4] was 70% and the “Population Hoechst High Intensity Objects (%)” value [4] was 15%. The “Population Mitochondria Different-Phenotype (%)” value [4] was 67%, the “Population Mitotic Cells (%)” value [4] was 40% and the “Population Normal (%)” value [4] was 84%. The “Population Pyknosed Nuclei (%)” value [4] was 20%, the “Population Tubulin-Different-Phenotype (%)” value [4] was 20% and the “Total Cell Count” value [4] was 323. The “Population Apoptotic (%)” value [5] was 22%, the “Population Fragmented Nuclei (%)” value [5] was 10% and the “Population Healthy Nuclei (%)” value [5] was 76%. For the same compound, the “Population Hoechst High Intensity Objects (%)” value [5] was 4%, the “Population Membrane Permeable-Phenotype (%)” value [5] was 0% and the “Population Mitochondria Different-Phenotype (%)” value [5] was 24%. The “Population Mitotic Cells (%)” value [5] was 77%, the “Population Normal (%)” value [5] was 95% and the “Population Pyknosed Nuclei (%)” value [5] was 12%. The “Population Tubulin-Different-Phenotype (%)” value [5] was 19%, the “Total Cell Count” value [5] was 504 and the “Population Apoptotic (%)” value [6] was 33%. For the same compound, the “Population Fragmented Nuclei (%)” value [6] was 7%, the “Population Healthy Nuclei (%)” value [6] was 83% and the “Population Hoechst High Intensity Objects (%)” value [6] was 7%. For the same compound, the “Population Mitochondria Different-Phenotype (%)” value [6] was 41%, the “Population Mitotic Cells (%)” value [6] was 66% and the “Population Normal (%)” value [6] was 92%. The “Population Pyknosed Nuclei (%)” value [6] was 8%, the “Population Tubulin-Different-Phenotype (%)” value [6] was 12% and the “Total Cell Count” value [6] was 391. For the same compound, the “Population Apoptotic (%)” value [7] was 27%, the “Population Fragmented Nuclei (%)” value [7] was 9% and the “Population Healthy Nuclei (%)” value [7] was 77%. For the same compound, the “Population Hoechst High Intensity Objects (%)” value [7] was 6%, the “Population Membrane Permeable-Phenotype (%)” value [7] was 0% and the “Population Mitochondria Different-Phenotype (%)” value [7] was 34%. For the same compound, the “Population Mitotic Cells (%)” value [7] was 72%, the “Population Normal (%)” value [7] was 93% and the “Population Pyknosed Nuclei (%)” value [7] was 12%. The “Population Tubulin-Different-Phenotype (%)” value [7] was 21%, the “Total Cell Count” value [7] was 491 and the “Population Apoptotic (%)” value [8] was 50%. For the same compound, the “Population Healthy Nuclei (%)” value [8] was 72%, the “Population Hoechst High Intensity Objects (%)” value [8] was 15% and the “Population Mitochondria Different-Phenotype (%)” value [8] was 48%. For the same compound, the “Population Mitotic Cells (%)” value [8] was 50%, the “Population Normal (%)” value [8] was 84% and the “Population Pyknosed Nuclei (%)” value [8] was 17%. The “Population Tubulin-Different-Phenotype (%)” value [8] was 16%, the “Total Cell Count” value [8] was 371 and the “Population Apoptotic (%)” value [9] was 32%. For the same compound, the “Population Fragmented Nuclei (%)” value [9] was 14%, the “Population Healthy Nuclei (%)” value [9] was 77% and the “Population Hoechst High Intensity Objects (%)” value [9] was 3%. For the same compound, the “Population Membrane Permeable-Phenotype (%)” value [9] was 1%, the “Population Mitochondria Different-Phenotype (%)” value [9] was 18% and the “Population Mitotic Cells (%)” value [9] was 67%. For the same compound, the “Population Normal (%)” value [9] was 96%, the “Population Pyknosed Nuclei (%)” value [9] was 8% and the “Population Tubulin-Different-Phenotype (%)” value [9] was 13%. For the same compound, the “Total Cell Count” value [9] was 773, the “Population Apoptotic (%)” value [10] was 27% and the “Population Fragmented Nuclei (%)” value [10] was 11%. The “Population Healthy Nuclei (%)” value [10] was 82%, the “Population Hoechst High Intensity Objects (%)” value [10] was 4% and the “Population Membrane Permeable-Phenotype (%)” value [10] was 0%. The “Population Mitochondria Different-Phenotype (%)” value [10] was 26%, the “Population Mitotic Cells (%)” value [10] was 72% and the “Population Normal (%)” value [10] was 95%. For the same compound, the “Population Pyknosed Nuclei (%)” value [10] was 6%, the “Population Tubulin-Different-Phenotype (%)” value [10] was 12% and the “Total Cell Count” value [10] was 636. For the same compound, the “Population Apoptotic (%)” value [11] was 29%, the “Population Fragmented Nuclei (%)” value [11] was 15% and the “Population Healthy Nuclei (%)” value [11] was 76%. The “Population Hoechst High Intensity Objects (%)” value [11] was 3%, the “Population Membrane Permeable-Phenotype (%)” value [11] was 0% and the “Population Mitochondria Different-Phenotype (%)” value [11] was 17%. The “Population Mitotic Cells (%)” value [11] was 70%, the “Population Normal (%)” value [11] was 96% and the “Population Pyknosed Nuclei (%)” value [11] was 7%. For the same compound, the “Population Tubulin-Different-Phenotype (%)” value [11] was 11%, the “Total Cell Count” value [11] was 700 and the “Population Apoptotic (%)” value [12] was 48%. The “Population Fragmented Nuclei (%)” value [12] was 14%, the “Population Healthy Nuclei (%)” value [12] was 78% and the “Population Hoechst High Intensity Objects (%)” value [12] was 4%. For the same compound, the “Population Mitochondria Different-Phenotype (%)” value [12] was 28%, the “Population Mitotic Cells (%)” value [12] was 51% and the “Population Normal (%)” value [12] was 95%. The “Population Pyknosed Nuclei (%)” value [12] was 6%, the “Population Tubulin-Different-Phenotype (%)” value [12] was 14% and the “Total Cell Count” value [12] was 531.
